According to ChEMBL document CHEMBL5724801, “EUbOPEN Chemogenomics Library - Multiplex” (2024):
Several values for one entry are separate records, joined by “and”; a condition that tells them apart may be missing. Equal entries are not always repeated.

Test system: U2OS
Test: Multiplex assay against U2OS
Type: toxicity, cell-based
Conditions: human
In short: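 At seeding, live cells were stained with Hoechst33342, BioTracker Green Microtubule Cytoskeleton Dye, MitoTracker Red and Annexin V Alexa Fluor 680. After compound addition they were imaged on a CQ1 microscope at 37°C and 5% CO2, and CellPathfinder machine-learning gating sorted them into Hoechst high-intensity objects or normal cells, with normal cells further split into healthy, pyknosed or fragmented nuclei and pyknosed cells into mitotic or apoptotic. Tubulin, mitochondrial-mass and membrane-permeability phenotypes are given as per cents of cells with healthy nuclei.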

[1] = 12 h, 1 µM, compound concentration 1 uM
[2] = 12 h, 10 µM, compound concentration 10 uM
[3] = 24 h, 1 µM, compound concentration 1 uM
[4] = 24 h, 10 µM, compound concentration 10 uM
[5] = 48 h, 1 µM, compound concentration 1 uM
[6] = 48 h, 10 µM, compound concentration 10 uM

SMILES: N#Cc1ccnc(Nc2cc(C3CCN(C4COC4)CC3)cc(N3CCC(F)(F)C3)n2)c1
- Population Apoptotic (%) [1]: 40.82% and 36.11%
- Population Fragmented Nuclei (%) [1]: 3.13% and 0.79%
- Population Healthy Nuclei (%) [1]: 84.07% and 70.87%
- Population Hoechst High Intensity Objects (%) [1]: 0%
- Population Membrane Permeable-Phenotype (%) [1]: 3.11% and 2.22%
- Population Mitochondria Different-Phenotype (%) [1]: 0.62% and 8.89%
- Population Mitotic Cells (%) [1]: 59.18% and 63.89%
- Population Normal (%) [1]: 100%
- Population Pyknosed Nuclei (%) [1]: 12.79% and 28.35%
- Population Tubulin-Different-Phenotype (%) [1]: 4.35% and 2.22%
- Population Apoptotic (%) [2]: 46.67% and 38.95%
- Population Fragmented Nuclei (%) [2]: 9.07% and 13.15%
- Population Healthy Nuclei (%) [2]: 64.38% and 42.25%
- Population Hoechst High Intensity Objects (%) [2]: 0%
- Population Membrane Permeable-Phenotype (%) [2]: 7.56% and 17.78%
- Population Mitotic Cells (%) [2]: 53.33% and 61.05%
- Population Normal (%) [2]: 100%
- Population Pyknosed Nuclei (%) [2]: 26.55% and 44.6%
- Population Tubulin-Different-Phenotype (%) [2]: 73.88% and 62.22%
- Total Cell Count [2]: 452 and 213
- Population Apoptotic (%) [3]: 47.06% and 53.12%
- Population Fragmented Nuclei (%) [3]: 3.81% and 2.05%
- Population Healthy Nuclei (%) [3]: 82.57% and 76.03%
- Population Hoechst High Intensity Objects (%) [3]: 0%
- Population Membrane Permeable-Phenotype (%) [3]: 2.18% and 6.31%
- Population Mitochondria Different-Phenotype (%) [3]: 0.49% and 8.11%
- Population Mitotic Cells (%) [3]: 52.94% and 46.88%
- Population Normal (%) [3]: 100%
- Population Pyknosed Nuclei (%) [3]: 13.63% and 21.92%
- Population Tubulin-Different-Phenotype (%) [3]: 2.67% and 3.6%
- Population Apoptotic (%) [4]: 51.37% and 67.97%
- Population Fragmented Nuclei (%) [4]: 11.21% and 9%
- Population Healthy Nuclei (%) [4]: 50.11% and 30.33%
- Population Hoechst High Intensity Objects (%) [4]: 0% and 0.47%
- Population Membrane Permeable-Phenotype (%) [4]: 6.75% and 10.94%
- Population Mitochondria Different-Phenotype (%) [4]: 21.94% and 51.56%
- Population Mitotic Cells (%) [4]: 48.63% and 32.03%
- Population Normal (%) [4]: 100% and 99.53%
- Population Pyknosed Nuclei (%) [4]: 38.69% and 60.66%
- Population Tubulin-Different-Phenotype (%) [4]: 58.65% and 40.62%
- Total Cell Count [4]: 473 and 212
- Population Apoptotic (%) [5]: 55.7% and 66.67%
- Population Fragmented Nuclei (%) [5]: 3.56% and 4.98%
- Population Healthy Nuclei (%) [5]: 85.19% and 78.61%
- Population Hoechst High Intensity Objects (%) [5]: 0.14% and 0%
- Population Membrane Permeable-Phenotype (%) [5]: 1.84% and 5.06%
- Population Mitochondria Different-Phenotype (%) [5]: 0.67% and 6.33%
- Population Mitotic Cells (%) [5]: 44.3% and 33.33%
- Population Normal (%) [5]: 99.86% and 100%
- Population Pyknosed Nuclei (%) [5]: 11.25% and 16.42%
- Population Tubulin-Different-Phenotype (%) [5]: 3.01% and 2.53%
- Population Apoptotic (%) [6]: 68.72% and 75.36%
- Population Fragmented Nuclei (%) [6]: 9.35% and 11.35%
- Population Healthy Nuclei (%) [6]: 37.83% and 28.38%
- Population Hoechst High Intensity Objects (%) [6]: 0.22% and 0%
- Population Mitochondria Different-Phenotype (%) [6]: 37.93% and 24.62%
- Population Mitotic Cells (%) [6]: 31.28% and 24.64%
- Population Normal (%) [6]: 99.78% and 100%
- Population Pyknosed Nuclei (%) [6]: 52.83% and 60.26%
- Population Tubulin-Different-Phenotype (%) [6]: 56.9% and 30.77%
- Total Cell Count [6]: 461 and 229

SMILES: CC(C)(O)c1cnc(N2C[C@@]3(CCC[C@](C)(Cn4cnc5ccc(C#N)cc54)C3)OC2=O)cn1 [GSK2798745]
- Population Apoptotic (%) [1]: 63.64% and 30.77%
- Population Fragmented Nuclei (%) [1]: 3.45% and 3.94%
- Population Healthy Nuclei (%) [1]: 87.8% and 85.83%
- Population Hoechst High Intensity Objects (%) [1]: 0%
- Population Membrane Permeable-Phenotype (%) [1]: 0.6% and 4.59%
- Population Mitochondria Different-Phenotype (%) [1]: 0.3% and 10.09%
- Population Mitotic Cells (%) [1]: 36.36% and 69.23%
- Population Normal (%) [1]: 100%
- Population Pyknosed Nuclei (%) [1]: 8.75% and 10.24%
- Population Tubulin-Different-Phenotype (%) [1]: 1.51% and 0%
- Total Cell Count [1]: 377 and 127
- Population Apoptotic (%) [2]: 39.02% and 48.39%
- Population Fragmented Nuclei (%) [2]: 1.62% and 2.98%
- Population Healthy Nuclei (%) [2]: 87.33% and 78.57%
- Population Hoechst High Intensity Objects (%) [2]: 0%
- Population Membrane Permeable-Phenotype (%) [2]: 2.16% and 6.06%
- Population Mitotic Cells (%) [2]: 60.98% and 51.61%
- Population Normal (%) [2]: 100%
- Population Pyknosed Nuclei (%) [2]: 11.05% and 18.45%
- Population Tubulin-Different-Phenotype (%) [2]: 3.7% and 1.52%
- Total Cell Count [2]: 371 and 168
- Population Apoptotic (%) [3]: 40.48% and 23.53%
- Population Fragmented Nuclei (%) [3]: 1.65% and 5.56%
- Population Healthy Nuclei (%) [3]: 89.67% and 83.95%
- Population Hoechst High Intensity Objects (%) [3]: 0%
- Population Membrane Permeable-Phenotype (%) [3]: 0.23% and 2.94%
- Population Mitochondria Different-Phenotype (%) [3]: 0.23% and 2.94%
- Population Mitotic Cells (%) [3]: 59.52% and 76.47%
- Population Normal (%) [3]: 100%
- Population Pyknosed Nuclei (%) [3]: 8.68% and 10.49%
- Population Tubulin-Different-Phenotype (%) [3]: 0.69% and 0%
- Total Cell Count [3]: 484 and 162
- Population Apoptotic (%) [4]: 44% and 37.5%
- Population Fragmented Nuclei (%) [4]: 1.39% and 4.31%
- Population Healthy Nuclei (%) [4]: 88.71% and 84.21%
- Population Hoechst High Intensity Objects (%) [4]: 0.2% and 0%
- Population Membrane Permeable-Phenotype (%) [4]: 1.34% and 6.25%
- Population Mitochondria Different-Phenotype (%) [4]: 0.67% and 8.52%
- Population Mitotic Cells (%) [4]: 56% and 62.5%
- Population Normal (%) [4]: 99.8% and 100%
- Population Pyknosed Nuclei (%) [4]: 9.9% and 11.48%
- Population Tubulin-Different-Phenotype (%) [4]: 3.12% and 1.7%
- Total Cell Count [4]: 506 and 209
- Population Apoptotic (%) [5]: 34.95% and 33.33%
- Population Fragmented Nuclei (%) [5]: 3.43% and 2.22%
- Population Healthy Nuclei (%) [5]: 85.16% and 84.44%
- Population Hoechst High Intensity Objects (%) [5]: 0%
- Population Membrane Permeable-Phenotype (%) [5]: 1.17% and 3.07%
- Population Mitochondria Different-Phenotype (%) [5]: 0.13% and 4.82%
- Population Mitotic Cells (%) [5]: 65.05% and 66.67%
- Population Normal (%) [5]: 100%
- Population Pyknosed Nuclei (%) [5]: 11.41% and 13.33%
- Population Tubulin-Different-Phenotype (%) [5]: 0.52% and 1.32%
- Population Apoptotic (%) [6]: 52.17% and 44.9%
- Population Fragmented Nuclei (%) [6]: 2.1% and 0.91%
- Population Healthy Nuclei (%) [6]: 87.73% and 84.29%
- Population Hoechst High Intensity Objects (%) [6]: 0%
- Population Membrane Permeable-Phenotype (%) [6]: 1.26% and 1.79%
- Population Mitochondria Different-Phenotype (%) [6]: 0.5% and 9.68%
- Population Mitotic Cells (%) [6]: 47.83% and 55.1%
- Population Normal (%) [6]: 100%
- Population Pyknosed Nuclei (%) [6]: 10.17% and 14.8%
- Population Tubulin-Different-Phenotype (%) [6]: 3.65% and 0.36%
- Total Cell Count [6]: 905 and 331

SMILES: COc1cc2nc(N3CCN(C(=O)COc4c(OC)cccc4C(C)C)CC3)nc(N)c2cc1OC.Cl.Cl
- Population Apoptotic (%) [1]: 67% and 33%
- Population Fragmented Nuclei (%) [1]: 21% and 10%
- Population Healthy Nuclei (%) [1]: 66% and 84%
- Population Hoechst High Intensity Objects (%) [1]: 3% and 2%
- Population Membrane Permeable-Phenotype (%) [1]: 10%
- Population Mitochondria Different-Phenotype (%) [1]: 5% and 6%
- Population Mitotic Cells (%) [1]: 32% and 66%
- Population Normal (%) [1]: 96% and 97%
- Population Pyknosed Nuclei (%) [1]: 11% and 4%
- Population Tubulin-Different-Phenotype (%) [1]: 6%
- Total Cell Count [1]: 256 and 136
- Population Apoptotic (%) [2]: 55% and 66%
- Population Fragmented Nuclei (%) [2]: 30% and 19%
- Population Healthy Nuclei (%) [2]: 43% and 48%
- Population Hoechst High Intensity Objects (%) [2]: 3% and 0%
- Population Membrane Permeable-Phenotype (%) [2]: 60% and 54%
- Population Mitochondria Different-Phenotype (%) [2]: 55% and 65%
- Population Mitotic Cells (%) [2]: 44% and 33%
- Population Normal (%) [2]: 96% and 99%
- Population Pyknosed Nuclei (%) [2]: 25% and 32%
- Population Tubulin-Different-Phenotype (%) [2]: 75% and 68%
- Total Cell Count [2]: 233 and 151
- Population Apoptotic (%) [3]: 84% and 80%
- Population Fragmented Nuclei (%) [3]: 21% and 15%
- Population Healthy Nuclei (%) [3]: 67% and 77%
- Population Hoechst High Intensity Objects (%) [3]: 3% and 0%
- Population Membrane Permeable-Phenotype (%) [3]: 6% and 10%
- Population Mitochondria Different-Phenotype (%) [3]: 8% and 7%
- Population Mitotic Cells (%) [3]: 15% and 20%
- Population Normal (%) [3]: 96% and 99%
- Population Pyknosed Nuclei (%) [3]: 11% and 6%
- Population Tubulin-Different-Phenotype (%) [3]: 4% and 5%
- Total Cell Count [3]: 297 and 154
- Population Apoptotic (%) [4]: 76% and 87%
- Population Fragmented Nuclei (%) [4]: 30% and 20%
- Population Healthy Nuclei (%) [4]: 36% and 40%
- Population Hoechst High Intensity Objects (%) [4]: 9% and 12%
- Population Membrane Permeable-Phenotype (%) [4]: 40% and 49%
- Population Mitochondria Different-Phenotype (%) [4]: 49% and 50%
- Population Mitotic Cells (%) [4]: 24% and 12%
- Population Normal (%) [4]: 90% and 87%
- Population Pyknosed Nuclei (%) [4]: 33% and 39%
- Population Tubulin-Different-Phenotype (%) [4]: 50% and 60%
- Total Cell Count [4]: 246 and 185
- Population Apoptotic (%) [5]: 83% and 75%
- Population Fragmented Nuclei (%) [5]: 20% and 16%
- Population Healthy Nuclei (%) [5]: 70% and 72%
- Population Hoechst High Intensity Objects (%) [5]: 2% and 3%
- Population Membrane Permeable-Phenotype (%) [5]: 6% and 7%
- Population Mitochondria Different-Phenotype (%) [5]: 6%
- Population Mitotic Cells (%) [5]: 16% and 25%
- Population Normal (%) [5]: 97% and 96%
- Population Pyknosed Nuclei (%) [5]: 8% and 11%
- Population Tubulin-Different-Phenotype (%) [5]: 4% and 6%
- Total Cell Count [5]: 441 and 225
- Population Apoptotic (%) [6]: 88% and 93%
- Population Fragmented Nuclei (%) [6]: 40% and 24%
- Population Healthy Nuclei (%) [6]: 21% and 23%
- Population Hoechst High Intensity Objects (%) [6]: 31% and 32%
- Population Membrane Permeable-Phenotype (%) [6]: 13% and 27%
- Population Mitochondria Different-Phenotype (%) [6]: 30% and 10%
- Population Mitotic Cells (%) [6]: 11% and 6%
- Population Normal (%) [6]: 68% and 67%
- Population Pyknosed Nuclei (%) [6]: 38% and 51%
- Population Tubulin-Different-Phenotype (%) [6]: 13% and 24%
- Total Cell Count [6]: 296 and 180
